In ChEMBL document CHEMBL2034880, “Synthesis and biological evaluation of pyrimidine-based dual inhibitors of human epidermal growth factor receptor 1 (HER-1) and HER-2 tyrosine kinases” (J Med Chem, 2012):
Each block holds one compound with its values, some of them ahead of it.

Columns and labels:
[1] = Half life in human liver microsomes at 5 uM
[2] = Half life in rat liver microsomes at 5 uM
[3] = Half life in dog liver microsomes at 5 uM
SK-BR-3 = test: Cytotoxicity against human SKBR3 cells overexpressing HER-2 gene after 72 hrs by SRB assay; assay type: functional, cell-based; settings: SK-BR-3, 72 h
Method in brief: (§1)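 A431 and SK-Br3 cells grown in DMEM (4.5 g/L glucose, 1.5 g/L sodium bicarbonate) with 10% FBS at 37 °C, humidified 5% CO2. Proliferation/growth inhibition IC50 values are means of three independent experiments, each run in duplicate.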

[4] = Half life in mouse liver microsomes at 5 uM
A-431 = test: Cytotoxicity against human A431 cells overexpressing HER-1 gene after 72 hrs by SRB assay; assay type: functional, cell-based; settings: A-431, 72 h; method in brief: as §1
[5] = molecular target: Tyrosine-protein kinase ABL1 (Homo sapiens, UniProt P00519); test: Inhibition of Abl at 3 uM
[6] = molecular target: Aurora kinase A (Homo sapiens) (UniProt O14965); test: Inhibition of Aurora A at 3 uM
[7] = molecular target: Tyrosine-protein kinase Blk (Homo sapiens) (UniProt P51451); test: Inhibition of Blk at 3 uM
[8] = molecular target: Vascular endothelial growth factor receptor 1 (Homo sapiens, UniProt P17948); test: Inhibition of Flt1 at 3 uM
[9] = molecular target: Hepatocyte growth factor receptor (Homo sapiens, UniProt P08581); test: Inhibition of MET at 3 uM
[10] = molecular target: Tyrosine-protein kinase SYK (Homo sapiens, UniProt P43405); test: Inhibition of Syk at 3 uM
[11] = molecular target: 5'-AMP-activated protein kinase catalytic subunit alpha-1 (Homo sapiens, UniProt Q13131); settings: 3 uM
[12] = molecular target: Cyclin-dependent kinase 1/cyclin B1 (Homo sapiens) (UniProt P06493+P14635); settings: 3 uM
[13] = molecular target: Mast/stem cell growth factor receptor Kit (Homo sapiens, UniProt P10721); settings: 3 uM
Focal adhesion kinase 1 = Focal adhesion kinase 1 (Homo sapiens, UniProt Q05397); settings: 3 uM
[14] = molecular target: Fibroblast growth factor receptor 1 (Homo sapiens, UniProt P11362); settings: 3 uM
[15] = molecular target: Receptor-type tyrosine-protein kinase FLT3 (Homo sapiens) (UniProt P36888); settings: 3 uM
[16] = molecular target: Insulin-like growth factor 1 receptor (Homo sapiens, UniProt P08069); settings: 3 uM
Insulin receptor = Insulin receptor (Homo sapiens, UniProt P06213); settings: 3 uM
[17] = molecular target: Tyrosine-protein kinase JAK2 (Homo sapiens, UniProt O60674); settings: 3 uM
[18] = molecular target: Serine/threonine-protein kinase STK11 (Homo sapiens) (UniProt Q15831); settings: 3 uM
[19] = molecular target: Dual specificity mitogen-activated protein kinase kinase 1 (Homo sapiens, UniProt Q02750); settings: 3 uM
[20] = molecular target: Platelet-derived growth factor receptor alpha (Homo sapiens, UniProt P16234); settings: 3 uM
[21] = molecular target: Platelet-derived growth factor receptor beta (Homo sapiens, UniProt P09619); settings: 3 uM
[22] = molecular target: Serine/threonine-protein kinase pim-1 (Homo sapiens, UniProt P11309); settings: 3 uM
[23] = molecular target: T1, Receptor tyrosine-protein kinase erbB-2 (Homo sapiens, UniProt P04626); settings: SK-BR-3, 1 uM
[24] = molecular target: T1, Receptor tyrosine-protein kinase erbB-2; settings: SK-BR-3, 1 uM; remark: listed apart in the source
[25] = AUC (0 to last) in ICR mouse at 10 mg/kg, po; assay type: ADME, organism-based; parameters: time 0 - last, dose 10 mg/kg, route oral; settings: plasma
Method in brief: (§2)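 Male ICR mice (27 5 g) and male Sprague-Dawley rats (250 10 g), n = 3 per route. Single oral gavage dose (mice 10 mg/kg, rats 5 mg/kg) and tail-vein iv dose (mice 2 mg/kg, rats 1 mg/kg). Compound given as HCl salt in 30% PEG400 and 5% ethanol in distilled water. Jugular blood drawn at set times over at least 24 h into heparin. Plasma level measured by LC/MS/MS after acetonitrile protein precipitation.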

[26] = Cmax in ICR mouse at 10 mg/kg, po; assay type: ADME, organism-based; parameters: dose 10 mg/kg, route oral; settings: in vivo; method in brief: as §2
[27] = Half life in ICR mouse at 10 mg/kg, po; assay type: ADME, organism-based; parameters: dose 10 mg/kg, route oral; settings: in vivo; method in brief: as §2
[28] = Oral bioavailability in ICR mouse at 10 mg/kg; assay type: ADME, organism-based; settings: in vivo; method in brief: as §2
[29] = AUC (0 to last) in Sprague-Dawley rat at 5 mg/kg, po; assay type: ADME, organism-based; parameters: dose 5 mg/kg, route oral, time 0 - last; settings: plasma; method in brief: as §2
[30] = Cmax in Sprague-Dawley rat at 5 mg/kg, po; assay type: ADME, organism-based; parameters: dose 5 mg/kg, route oral; settings: in vivo; method in brief: as §2
[31] = Half life in Sprague-Dawley rat at 5 mg/kg, po; assay type: ADME, organism-based; parameters: dose 5 mg/kg, route oral; settings: in vivo; method in brief: as §2
[32] = Oral bioavailability in Sprague-Dawley rat at 5 mg/kg; assay type: ADME, organism-based; settings: in vivo; method in brief: as §2

T1 sequence (P04626 whole entry): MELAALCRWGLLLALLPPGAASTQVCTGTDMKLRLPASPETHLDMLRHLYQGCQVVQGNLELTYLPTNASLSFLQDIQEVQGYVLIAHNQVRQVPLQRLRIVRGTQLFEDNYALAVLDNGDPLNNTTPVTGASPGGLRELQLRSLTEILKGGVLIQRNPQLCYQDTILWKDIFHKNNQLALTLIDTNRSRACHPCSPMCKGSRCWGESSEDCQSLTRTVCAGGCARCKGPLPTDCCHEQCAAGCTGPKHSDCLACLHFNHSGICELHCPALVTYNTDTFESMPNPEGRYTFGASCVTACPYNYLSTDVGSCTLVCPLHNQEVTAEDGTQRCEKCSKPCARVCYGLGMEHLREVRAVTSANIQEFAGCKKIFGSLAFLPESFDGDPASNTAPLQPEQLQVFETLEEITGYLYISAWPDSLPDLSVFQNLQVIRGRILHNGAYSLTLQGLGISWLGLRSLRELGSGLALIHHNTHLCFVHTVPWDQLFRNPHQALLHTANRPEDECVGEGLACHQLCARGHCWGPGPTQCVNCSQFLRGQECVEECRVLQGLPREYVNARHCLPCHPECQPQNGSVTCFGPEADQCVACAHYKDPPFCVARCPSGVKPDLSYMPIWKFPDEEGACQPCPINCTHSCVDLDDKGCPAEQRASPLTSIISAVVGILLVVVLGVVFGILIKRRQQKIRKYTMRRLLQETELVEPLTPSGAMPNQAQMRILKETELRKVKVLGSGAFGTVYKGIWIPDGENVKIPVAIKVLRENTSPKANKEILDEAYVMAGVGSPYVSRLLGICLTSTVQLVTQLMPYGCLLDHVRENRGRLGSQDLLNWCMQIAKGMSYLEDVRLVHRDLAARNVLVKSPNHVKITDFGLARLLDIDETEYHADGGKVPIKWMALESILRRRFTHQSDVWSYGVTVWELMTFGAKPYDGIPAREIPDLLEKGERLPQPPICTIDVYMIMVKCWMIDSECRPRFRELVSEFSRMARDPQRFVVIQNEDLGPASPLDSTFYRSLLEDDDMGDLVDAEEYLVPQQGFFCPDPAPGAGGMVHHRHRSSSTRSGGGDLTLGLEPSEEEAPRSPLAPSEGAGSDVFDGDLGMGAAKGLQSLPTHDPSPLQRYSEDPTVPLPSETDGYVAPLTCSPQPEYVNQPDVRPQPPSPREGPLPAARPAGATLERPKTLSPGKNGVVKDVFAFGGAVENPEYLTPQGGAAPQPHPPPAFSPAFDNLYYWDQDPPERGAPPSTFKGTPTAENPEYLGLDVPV
Chain of Tyrosine-protein kinase JAK2 (O60674 whole entry): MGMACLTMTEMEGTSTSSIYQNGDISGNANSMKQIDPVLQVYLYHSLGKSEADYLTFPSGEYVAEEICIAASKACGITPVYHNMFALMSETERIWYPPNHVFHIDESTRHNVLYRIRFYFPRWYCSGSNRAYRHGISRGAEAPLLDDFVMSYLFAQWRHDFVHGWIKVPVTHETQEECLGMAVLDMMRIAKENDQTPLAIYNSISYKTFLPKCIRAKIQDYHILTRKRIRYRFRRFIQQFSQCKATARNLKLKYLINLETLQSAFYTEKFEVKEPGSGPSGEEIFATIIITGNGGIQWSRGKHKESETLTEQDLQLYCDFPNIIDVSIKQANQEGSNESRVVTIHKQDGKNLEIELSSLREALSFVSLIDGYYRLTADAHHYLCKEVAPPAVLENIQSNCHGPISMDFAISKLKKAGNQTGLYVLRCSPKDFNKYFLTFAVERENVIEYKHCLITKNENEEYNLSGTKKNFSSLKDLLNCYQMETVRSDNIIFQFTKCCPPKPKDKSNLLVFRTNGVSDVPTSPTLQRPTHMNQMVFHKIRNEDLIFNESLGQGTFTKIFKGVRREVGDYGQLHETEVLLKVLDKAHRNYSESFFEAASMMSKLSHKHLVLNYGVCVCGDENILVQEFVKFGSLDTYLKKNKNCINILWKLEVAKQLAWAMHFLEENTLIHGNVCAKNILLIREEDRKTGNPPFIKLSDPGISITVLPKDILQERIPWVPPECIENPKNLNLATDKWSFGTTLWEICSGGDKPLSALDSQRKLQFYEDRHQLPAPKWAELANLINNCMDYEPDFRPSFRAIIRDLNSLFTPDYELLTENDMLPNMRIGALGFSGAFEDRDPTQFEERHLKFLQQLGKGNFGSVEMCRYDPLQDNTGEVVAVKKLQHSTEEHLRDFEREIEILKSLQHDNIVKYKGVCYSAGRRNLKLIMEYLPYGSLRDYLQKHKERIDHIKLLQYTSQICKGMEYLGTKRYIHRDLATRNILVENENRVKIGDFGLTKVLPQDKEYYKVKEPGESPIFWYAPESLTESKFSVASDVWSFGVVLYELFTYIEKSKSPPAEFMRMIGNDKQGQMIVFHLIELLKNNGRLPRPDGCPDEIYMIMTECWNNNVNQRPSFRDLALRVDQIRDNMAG
Chain of Insulin-like growth factor 1 receptor (P08069 31-736 limits assumed): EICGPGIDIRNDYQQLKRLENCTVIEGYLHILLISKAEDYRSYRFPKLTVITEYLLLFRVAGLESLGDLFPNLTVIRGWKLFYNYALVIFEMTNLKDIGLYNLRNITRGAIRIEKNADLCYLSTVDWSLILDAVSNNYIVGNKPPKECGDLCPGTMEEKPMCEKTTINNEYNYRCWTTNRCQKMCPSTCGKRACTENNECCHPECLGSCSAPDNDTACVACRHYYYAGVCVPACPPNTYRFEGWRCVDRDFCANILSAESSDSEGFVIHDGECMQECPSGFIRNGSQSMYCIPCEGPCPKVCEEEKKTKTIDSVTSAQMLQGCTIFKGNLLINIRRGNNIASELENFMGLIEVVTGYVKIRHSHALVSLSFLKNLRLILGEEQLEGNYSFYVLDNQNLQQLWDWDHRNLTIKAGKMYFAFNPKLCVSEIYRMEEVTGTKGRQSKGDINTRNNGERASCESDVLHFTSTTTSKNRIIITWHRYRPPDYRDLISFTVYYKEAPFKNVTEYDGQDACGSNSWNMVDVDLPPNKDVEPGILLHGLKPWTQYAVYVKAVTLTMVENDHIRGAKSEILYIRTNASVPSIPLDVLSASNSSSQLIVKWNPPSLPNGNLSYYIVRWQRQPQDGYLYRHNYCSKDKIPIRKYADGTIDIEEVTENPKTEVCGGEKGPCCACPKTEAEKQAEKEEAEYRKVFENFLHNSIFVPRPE
Chain of Insulin-like growth factor 1 receptor (P08069 741-1367 limits assumed): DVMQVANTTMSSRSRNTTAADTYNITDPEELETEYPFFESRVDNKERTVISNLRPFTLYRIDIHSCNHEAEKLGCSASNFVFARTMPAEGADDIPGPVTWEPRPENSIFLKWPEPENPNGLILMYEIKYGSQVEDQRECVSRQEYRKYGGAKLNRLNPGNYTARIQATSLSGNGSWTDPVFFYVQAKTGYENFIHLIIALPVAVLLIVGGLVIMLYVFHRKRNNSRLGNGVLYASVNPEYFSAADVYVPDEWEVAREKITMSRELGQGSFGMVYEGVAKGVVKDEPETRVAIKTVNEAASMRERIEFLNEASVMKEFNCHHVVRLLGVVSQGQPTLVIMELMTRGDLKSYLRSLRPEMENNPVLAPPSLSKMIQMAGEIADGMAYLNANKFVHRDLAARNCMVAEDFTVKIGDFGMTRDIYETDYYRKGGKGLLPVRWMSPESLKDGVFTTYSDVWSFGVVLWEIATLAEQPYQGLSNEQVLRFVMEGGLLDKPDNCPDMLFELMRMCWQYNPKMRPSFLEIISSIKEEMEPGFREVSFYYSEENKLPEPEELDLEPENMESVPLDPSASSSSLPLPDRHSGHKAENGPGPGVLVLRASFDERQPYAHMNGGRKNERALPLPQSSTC
Chain of Mast/stem cell growth factor receptor Kit (P10721 whole entry): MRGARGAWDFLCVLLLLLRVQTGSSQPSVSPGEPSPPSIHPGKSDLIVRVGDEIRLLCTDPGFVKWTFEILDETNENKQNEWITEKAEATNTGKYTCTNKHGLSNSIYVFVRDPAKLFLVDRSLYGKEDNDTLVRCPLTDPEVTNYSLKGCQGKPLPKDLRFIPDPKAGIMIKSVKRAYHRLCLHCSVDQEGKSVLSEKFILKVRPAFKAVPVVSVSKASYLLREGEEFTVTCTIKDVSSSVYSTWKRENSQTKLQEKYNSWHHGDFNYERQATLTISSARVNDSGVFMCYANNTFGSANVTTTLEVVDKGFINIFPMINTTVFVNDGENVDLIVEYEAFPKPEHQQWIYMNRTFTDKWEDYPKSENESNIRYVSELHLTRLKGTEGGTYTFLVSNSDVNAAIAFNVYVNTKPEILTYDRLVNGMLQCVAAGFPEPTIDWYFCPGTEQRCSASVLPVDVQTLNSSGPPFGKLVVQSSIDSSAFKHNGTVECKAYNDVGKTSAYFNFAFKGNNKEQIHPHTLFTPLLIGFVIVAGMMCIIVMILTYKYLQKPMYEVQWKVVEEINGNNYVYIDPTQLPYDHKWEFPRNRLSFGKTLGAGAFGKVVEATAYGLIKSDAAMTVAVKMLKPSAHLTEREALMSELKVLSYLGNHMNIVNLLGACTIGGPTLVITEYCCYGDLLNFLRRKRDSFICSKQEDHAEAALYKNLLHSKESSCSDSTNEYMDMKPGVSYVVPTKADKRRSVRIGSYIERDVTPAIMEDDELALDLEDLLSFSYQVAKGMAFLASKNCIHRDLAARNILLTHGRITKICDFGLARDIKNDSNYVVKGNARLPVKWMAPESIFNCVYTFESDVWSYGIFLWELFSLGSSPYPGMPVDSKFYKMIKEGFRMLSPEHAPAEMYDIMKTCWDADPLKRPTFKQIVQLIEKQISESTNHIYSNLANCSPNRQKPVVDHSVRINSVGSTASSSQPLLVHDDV
Chain of Dual specificity mitogen-activated protein kinase kinase 1 (Q02750 whole entry): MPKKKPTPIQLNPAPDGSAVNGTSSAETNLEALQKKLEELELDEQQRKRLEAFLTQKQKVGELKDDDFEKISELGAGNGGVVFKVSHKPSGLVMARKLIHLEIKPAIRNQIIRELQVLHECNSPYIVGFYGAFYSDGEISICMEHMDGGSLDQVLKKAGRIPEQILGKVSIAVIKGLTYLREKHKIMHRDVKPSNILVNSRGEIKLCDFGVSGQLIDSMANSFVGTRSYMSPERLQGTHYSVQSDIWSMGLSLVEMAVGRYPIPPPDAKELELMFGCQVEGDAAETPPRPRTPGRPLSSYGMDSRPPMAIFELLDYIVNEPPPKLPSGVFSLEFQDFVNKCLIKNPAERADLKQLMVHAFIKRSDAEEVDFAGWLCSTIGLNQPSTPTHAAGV

half-life at 5 µM ([1]; microsomes): > 100 min
half-life at 5 µM ([2]; microsomes): 25 min
half-life at 5 µM ([3]; microsomes): 51 min
half-life at 5 µM ([4]; microsomes): 39 min
SMILES: C=CC(=O)NCc1coc(-c2c(N)ncnc2Nc2ccc(Oc3ccnn3C)c(Cl)c2)n1
IC50 (SK-BR-3): 4 nM
IC50 (A-431): 66 nM

half-life at 5 µM ([1]; liver microsomes): > 100 min
half-life at 5 µM ([2]; liver microsomes): 59 min
half-life at 5 µM ([3]; liver microsomes): > 100 min
half-life at 5 µM ([4]; liver microsomes): 48 min
SMILES: C=CC(=O)NCc1coc(-c2c(N)ncnc2Nc2ccc(Oc3ccccc3)c(Cl)c2)n1
IC50 (SK-BR-3): 3.1 nM
IC50 (A-431): 60 nM

half-life at 5 µM ([1]; liver microsomes): > 100 min
half-life at 5 µM ([2]; liver microsomes): 54 min
half-life at 5 µM ([3]; liver microsomes): > 100 min
half-life at 5 µM ([4]; liver microsomes): > 100 min
SMILES: C=CC(=O)NCc1coc(-c2c(N)ncnc2Nc2ccc(Oc3cccc(F)c3)c(Cl)c2)n1
IC50 (SK-BR-3): 0.5 nM
IC50 (A-431): 75 nM

half-life at 5 µM ([1]; microsomes): > 100 min
half-life at 5 µM ([2]; microsomes): > 100 min
half-life at 5 µM ([3]; microsomes): > 100 min
half-life at 5 µM ([4]; microsomes): > 100 min
SMILES: C=CC(=O)NCc1coc(-c2c(N)ncnc2Nc2ccc(Oc3cc(C(F)(F)F)nn3C)c(Cl)c2)n1
IC50 (SK-BR-3): 3.3 nM
IC50 (A-431): 65 nM

inhibition [5]: 15%
inhibition [6]: 42%
inhibition [7]: 77%
inhibition [8]: 15%
inhibition [9]: 13%
inhibition [10]: 15%
inhibition [11]: 0%
inhibition [12]: 0%
inhibition [13]: 0%
inhibition (Focal adhesion kinase 1): 0%
inhibition [14]: 0%
inhibition [15]: 0%
inhibition [16]: 0%
inhibition (Insulin receptor): 0%
inhibition [17]: 0%
inhibition [18]: 0%
inhibition [19]: 14%
inhibition [20]: 0%
inhibition [21]: 0%
inhibition [22]: 2%
inhibition [23]: 87.5%
inhibition [24]: 68.2%
SMILES: C=CC(=O)NCc1coc(-c2c(N)ncnc2Nc2ccc(OCc3ccccn3)c(Cl)c2)n1

half-life at 5 µM ([1]; liver microsomes): 15 min
half-life at 5 µM ([2]; liver microsomes): 9 min
half-life at 5 µM ([3]; liver microsomes): 39 min
half-life at 5 µM ([4]; liver microsomes): 18 min
SMILES: C=CC(=O)NCc1coc(-c2c(N)ncnc2Nc2ccc(Oc3cccnc3)c(Cl)c2)n1
IC50 (SK-BR-3): 2.4 nM
IC50 (A-431): 68 nM

half-life at 5 µM ([1]; liver microsomes): 39 min
half-life at 5 µM ([2]; liver microsomes): 16 min
half-life at 5 µM ([3]; liver microsomes): 24 min
half-life at 5 µM ([4]; liver microsomes): 15 min
SMILES: C=CC(=O)NCc1coc(-c2c(N)ncnc2Nc2ccc(Oc3ccccn3)c(Cl)c2)n1
IC50 (SK-BR-3): 1.7 nM
IC50 (A-431): 36 nM

half-life at 5 µM ([1]; liver microsomes): > 100 min
half-life at 5 µM ([2]; liver microsomes): 66 min
half-life at 5 µM ([3]; liver microsomes): > 100 min
half-life at 5 µM ([4]; liver microsomes): > 100 min
SMILES: C=CC(=O)NCc1coc(-c2c(N)ncnc2Nc2ccc(Oc3ccc(F)cc3)c(Cl)c2)n1
IC50 (SK-BR-3): 6 nM
IC50 (A-431): 39 nM

The remaining lines, values behind:

SMILES: C=CC(=O)NCCNC(=O)c1c(N)ncnc1Nc1ccc(OCc2ccccn2)c(Cl)c1
IC50 (SK-BR-3): > 1000 nM
IC50 (A-431): > 1000 nM

SMILES: C=CC(=O)NCc1coc(-c2c(N)ncnc2Nc2ccc(Oc3ccc(Cl)cc3Cl)c(Cl)c2)n1
IC50 (SK-BR-3): 6.5 nM
IC50 (A-431): 105 nM

SMILES: C=CC(=O)NCc1coc(-c2c(N)ncnc2Nc2ccc(OCc3cccc(F)c3)c(Cl)c2)n1
half-life at 5 µM ([1]; liver microsomes): 45 min
half-life at 5 µM ([2]; liver microsomes): 29 min
half-life at 5 µM ([3]; liver microsomes): > 100 min
IC50 (SK-BR-3): 3.9 nM
IC50 (A-431): 59 nM

SMILES: C=CC(=O)NCC#Cc1cncnc1Nc1ccc(OCc2ccccn2)c(Cl)c1
IC50 (SK-BR-3): > 1000 nM
IC50 (A-431): > 1000 nM

SMILES: C=CC(=O)NCc1coc(-c2c(N)ncnc2Nc2ccc(Cl)c(Cl)c2F)n1
half-life at 5 µM ([1]; liver microsomes): > 100 min
half-life at 5 µM ([2]; liver microsomes): > 100 min
half-life at 5 µM ([3]; liver microsomes): > 100 min
IC50 (SK-BR-3): 92.6 nM
half-life at 5 µM ([4]; liver microsomes): 74 min
IC50 (A-431): 282 nM

SMILES: C=CC(=O)NCc1coc(-c2c(N)ncnc2Nc2ccc(Oc3cc(Cl)ccc3Cl)c(Cl)c2)n1
half-life at 5 µM ([1]; liver microsomes): 96 min
half-life at 5 µM ([2]; liver microsomes): 51 min
half-life at 5 µM ([3]; liver microsomes): > 100 min
IC50 (SK-BR-3): 1.9 nM
half-life at 5 µM ([4]; liver microsomes): 57 min
IC50 (A-431): 184 nM

SMILES: C=CC(=O)NCc1coc(-c2c(N)ncnc2Nc2ccc(OCc3ccccn3)c(F)c2)n1
half-life at 5 µM ([1]; liver microsomes): 27 min
half-life at 5 µM ([2]; liver microsomes): 16 min
half-life at 5 µM ([3]; liver microsomes): 44 min
IC50 (SK-BR-3): 6.1 nM
half-life at 5 µM ([4]; liver microsomes): 9 min
IC50 (A-431): 63 nM

SMILES: C=CC(=O)NCc1coc(-c2c(N)ncnc2Nc2ccc(Oc3ccc(C)nc3)c(C)c2)n1
half-life at 5 µM ([1]; microsomes): 39 min
half-life at 5 µM ([2]; microsomes): 17 min
half-life at 5 µM ([3]; microsomes): 41 min
IC50 (SK-BR-3): 1.1 nM
half-life at 5 µM ([4]; microsomes): 43 min
IC50 (A-431): 64 nM

SMILES: C=CC(=O)NCc1coc(-c2c(N)ncnc2Nc2ccc(F)c(Cl)c2)n1
half-life at 5 µM ([1]; liver microsomes): 16 min
half-life at 5 µM ([2]; liver microsomes): 24 min
half-life at 5 µM ([3]; liver microsomes): 9 min
IC50 (SK-BR-3): 34.1 nM
half-life at 5 µM ([4]; liver microsomes): 9 min
IC50 (A-431): 52 nM

SMILES: C=CC(=O)NCc1coc(-c2c(N)ncnc2Nc2ccc(Oc3ccc(C)nc3)c(Cl)c2)n1
IC50 (SK-BR-3): 6.1 nM
IC50 (A-431): 68 nM

SMILES: C=CC(=O)Nc1cccc(-c2cncnc2Nc2ccc(OCc3ccccn3)c(Cl)c2)c1
IC50 (SK-BR-3): 6.1 nM
IC50 (A-431): 593 nM

SMILES: C=CC(=O)NCc1coc(-c2c(N)ncnc2Nc2ccc(Oc3ccccc3F)c(Cl)c2)n1
IC50 (SK-BR-3): 4.7 nM
IC50 (A-431): 29 nM

SMILES: C=CC(=O)NCc1coc(-c2c(N)ncnc2Nc2ccc(Oc3cccc(Cl)c3Cl)c(Cl)c2)n1
IC50 (SK-BR-3): 18.2 nM
IC50 (A-431): 113 nM

SMILES: C=CC(=O)NCc1coc(-c2cncnc2Nc2ccc(OCc3ccccn3)c(Cl)c2)n1
IC50 (SK-BR-3): 9.7 nM
IC50 (A-431): 105 nM

SMILES: C=CC(=O)NCc1cc(-c2cncnc2Nc2ccc(OCc3ccccn3)c(Cl)c2)on1
IC50 (SK-BR-3): 122 nM
IC50 (A-431): 2.2 nM

SMILES: C=CC(=O)NCc1coc(-c2c(N)ncnc2Nc2ccc(OCc3ccccn3)c(Cl)c2)n1.Cl
AUC(0-t) [25]: 455 ng·h/mL
Cmax [26]: 282 ng/mL
half-life [27]: 1660 min
bioavailability [28]: 21.6%
AUC(0-t) [29]: 440 ng·h/mL
Cmax [30]: 189 ng/mL
half-life [31]: 194 min
bioavailability [32]: 21.9%
